High-throughput results deposited in PubChem by The Scripps Research Institute Molecular Screening Center.
This is a sample that favours compounds with a hit; in the whole collection about 3.1% have one here.
RBBP9 inh: human RBBP9 inhibitors, primary screen, biochemical, fluorescence polarization, FP-Rh probe, HTS. actives 0.2% (n = 220,000). Serine hydrolase RBBP9 (Homo sapiens), O75884. recombinant RBBP9. inhibition, % at 7.94 µM;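 active means inhibition above the campaign mean of all tested compounds plus 3 SD, cut at about 14% in these data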
Target sequence (O75884 whole entry, looked up): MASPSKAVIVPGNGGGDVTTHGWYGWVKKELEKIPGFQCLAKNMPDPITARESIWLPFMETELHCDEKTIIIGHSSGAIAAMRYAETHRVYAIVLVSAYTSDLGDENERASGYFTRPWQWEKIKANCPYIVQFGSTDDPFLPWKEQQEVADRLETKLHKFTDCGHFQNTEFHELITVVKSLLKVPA
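Measured by – fluorescence polarization · Test system – RBBP9 protein · Input – 2.5 µM RBBP9 dispensing solution, before mixing · Measure – percent inhibition from mP, scaled between DMSO and no-protein wells · Benchmarks – DMSO-treated enzyme wells and wells lacking RBBP9 · Times – preincubation 30 min plus labeling 45 min at 25 °C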
ABHD5-PLIN5 inh: ABHD5-PLIN5 interaction inhibitors, primary screen, cell lysate, split luciferase complementation, luminescence; Perilipin-5 (Homo sapiens) + 1-acylglycerol-3-phosphate O-acyltransferase ABHD5 (Homo …; Split G. princeps luciferase complementation, 4 h; inhibition, % at 4 µM; actives 0.78% (n = 360,000);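 active means inhibition above the mean inhibition across every tested compound plus 3 SD, cut at about 22% in these data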
LEDGF integ inh: blockers of LEDGF/p75-dependent integrase strand transfer – biochemical, TR-FRET, high throughput, primary screen. TR-FRET IN-LEDGF/p75 DNA integration, Eu/Cy5. inhibition, % at 3.7 µM. actives 0.64% (n = 370,000). AID 743269, 2014;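 active means inhibition above the screen-wide mean plus 3 SD, cut at about 13% in these data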;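 further: signal is the Cy5 over europium emission ratio at 671 and 618 nm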
MBD2 DNA inh: inhibitors of MBD2 binding to methylated DNA, primary screen, biochemical, TR-FRET, DNA-binding domain, human; Methyl-CpG-binding domain protein 2 (Homo sapiens), Q9UBB5; MBD2 binding to methylated oligonucleotide; inhibition, % at 4.4 µM; actives 0.31% (n = 370,000); in the data active means inhibition above about 13%
UHRF1 MBD2 ctr: UHRF1 methylated DNA binding inhibitors, primary screen, counter-screen for MBD2 inhibitor project, biochemical, TR-FRET, human UHRF1, single concentration; E3 ubiquitin-protein ligase UHRF1 (Homo sapiens), Q96T88; UHRF1 binding to methylated oligo; inhibition, % at 4.4 µM; actives 0.75% (n = 370,000); in the data active means inhibition above about 21%;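 further: UHRF1 SRA domain binding a hemimethylated CpG hairpin DNA probe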
PRMT1 inh: PRMT1 methyltransferase inhibitors, primary screen, biochemical, fluorescence polarization; Protein arginine N-methyltransferase 1 (Homo sapiens), Q99873; recombinant PRMT1, activity-based probe fluorescence polarization; inhibition, % at 2.79 µM; actives 1.3% (n = 370,000); AID 652257, 2013;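 active means inhibition above about 21% made by adding two undisclosed values, limit read from the data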
Target sequence (Q99873 whole entry, looked up): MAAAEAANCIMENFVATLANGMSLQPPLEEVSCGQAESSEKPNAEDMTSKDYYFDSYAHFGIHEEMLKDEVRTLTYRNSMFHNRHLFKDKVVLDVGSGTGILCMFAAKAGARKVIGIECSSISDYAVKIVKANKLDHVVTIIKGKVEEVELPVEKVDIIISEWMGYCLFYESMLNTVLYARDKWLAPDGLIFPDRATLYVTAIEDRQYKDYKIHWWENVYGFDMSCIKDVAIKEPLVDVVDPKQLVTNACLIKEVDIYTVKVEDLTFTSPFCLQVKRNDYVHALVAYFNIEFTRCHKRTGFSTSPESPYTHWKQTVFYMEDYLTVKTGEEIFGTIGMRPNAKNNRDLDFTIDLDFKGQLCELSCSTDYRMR
IN multimer act: HIV-1 IN multimer formation enhancers, counter-screen for LEDGF/p75 integration inhibitor project, biochemical, TR-FRET; shares compounds with LEDGF integ inh; TR-FRET HIV-1 integrase multimerization; activation, % at 7.7 µM; actives 17% (n = 2,000); in the data active means activation above about 8.9%
TR-FRET interf: TR-FRET optical interference artefacts, confirmation, artefact control for LEDGF/p75-dependent integration inhibitor project, biochemical, HIV-1 IN multimerization; shares compounds with LEDGF integ inh; TR-FRET optical interference counterscreen; inhibition, % at 7.7 µM; 2,000 tested, under 10 active; AID 1053135, 2014;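 active means inhibition above the mean over all tested compounds plus 3 SD, which no compound reached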
IN-LEDGF confirm: inhibitors of HIV-1 IN-LEDGF/p75 DNA integration, confirmation, biochemical, TR-FRET | shares compounds with LEDGF integ inh | inhibition, % at 3.7 µM | TR-FRET LEDGF/p75-dependent HIV-1 integration | actives 36% (n = 2,000); in the data active means inhibition above about 14%
Of the large screens only hits and unclear results are named; the others gave an inactive call (follow-up assays come after a bar, where shown).

C#CCNC(=O)C[C@H]1C(=O)N(CCc2ccc(Cl)cc2)C2=CCCC[C@@]21C(=O)OCC	none (no result: RBBP9 inh, ABHD5-PLIN5 inh)
O=c1cc(-c2ccc(O)c(O)c2)oc2c(C3O[C@H](CO)[C@@H](O)[C@H](O)[C@H]3O)c(O)cc(O)c12 (stereo partly drawn)	LEDGF integ inh 68 | IN multimer act 81 | TR-FRET interf inactive | IN-LEDGF confirm 90
CCCN1CCCCC(NC(C)=O)C1=O (stereo not drawn)	none (no result: RBBP9 inh, ABHD5-PLIN5 inh)
Cn1c(NC(=O)c2ccccc2)nc(Cc2ccccc2)c1-c1ccccc1	LEDGF integ inh 23 (no result: RBBP9 inh, ABHD5-PLIN5 inh) | IN multimer act inactive | TR-FRET interf inactive | IN-LEDGF confirm 31
O=C1C=C(Nc2ccc(F)cc2)c2ccccc2C1=O	none (no result: RBBP9 inh)
CC(=O)Nc1ccc(/C=C2\Sc3ccccc3C2=O)cc1	none
Oc1ccc(Cl)cc1N=Nc1ccccc1	none (no result: RBBP9 inh)
O=C(COC(=O)c1n[nH]c(=O)c2ccccc12)Nc1ccccc1F	LEDGF integ inh 14 (no result: RBBP9 inh) | IN multimer act inactive | TR-FRET interf inactive | IN-LEDGF confirm inactive
Oc1ccccc1CNc1cccc2cccnc12	LEDGF integ inh 31.1 | IN multimer act inactive | TR-FRET interf inactive | IN-LEDGF confirm inactive
COc1ccc(C(=O)OCC(=O)c2ccc3c(c2)NC(=O)CO3)cc1[N+](=O)[O-]	none (no result: RBBP9 inh)
COCCn1c(C)cc(C(=O)CSc2nnc3ccccn23)c1C	LEDGF integ inh 15.0 | IN multimer act inactive | TR-FRET interf inactive | IN-LEDGF confirm 32.9
CCOC(=O)c1csc(NC(=O)C2CCCN(S(=O)(=O)c3cccs3)C2)n1 (stereo not drawn)	none (no result: RBBP9 inh, ABHD5-PLIN5 inh)
Cc1oc(CC(C)C)cc1C(=O)Nc1ccc(C(=O)O)cc1	LEDGF integ inh 16 | IN multimer act inactive | TR-FRET interf inactive | IN-LEDGF confirm inactive
COC(=O)C(CN)CN1C(=O)c2ccccc2C1=O (stereo not drawn)	none (no result: RBBP9 inh, ABHD5-PLIN5 inh)
C#CCCN([C@H](C(=O)OC)C(C)C)S(=O)(=O)c1ccccc1Br	none (no result: RBBP9 inh, ABHD5-PLIN5 inh)
CCCCCCCCN1C(=O)[C@@H](CC(=O)NCc2cccc(C(F)(F)F)c2)C[C@@]2(C(=O)OC)C1=C[C@H](COCc1ccccc1)O[C@@H]2C	none (no result: RBBP9 inh, ABHD5-PLIN5 inh)
O=c1c(-c2ccco2)[n+]([O-])c2ccccc2n1OCc1c(F)cccc1F	none
CC(C)(C)NC(=O)NC(=O)CSc1ccc(S(=O)(=O)N2CCCCC2)cn1	LEDGF integ inh 20 (no result: RBBP9 inh) | IN multimer act inactive | TR-FRET interf inactive | IN-LEDGF confirm inactive
CC(=O)N1CCN(c2ccc(NCc3ccc(-c4ccc(Br)cc4)o3)cc2)CC1	LEDGF integ inh 19.5 (no result: RBBP9 inh) | IN multimer act inactive | TR-FRET interf inactive | IN-LEDGF confirm inactive
COc1ccc(CNc2ccc(N3CCN(C(C)=O)CC3)cc2)cc1OC	LEDGF integ inh 15.5 (no result: RBBP9 inh) | IN multimer act inactive | TR-FRET interf inactive | IN-LEDGF confirm inactive
CCOC(=O)c1oc2c(O)c(O)ccc2c(=O)c1-c1nncn1-c1ccccc1	LEDGF integ inh 45.3 | IN multimer act inactive | TR-FRET interf inactive | IN-LEDGF confirm 39.8
CCN=c1scc(C)n1/N=C/c1cc(Br)c(O)c(Br)c1	none
CCC1COC(c2cccn2Cc2ccc(Cl)cc2)=N1 (stereo not drawn)	LEDGF integ inh 14 | IN multimer act inactive | TR-FRET interf inactive | IN-LEDGF confirm inactive
O=S1(=O)c2ccc(Br)cc2OC[C@@H](Cc2ccccc2)N1Cc1cn(CCC2OCCO2)nn1	none (no result: RBBP9 inh, ABHD5-PLIN5 inh)
Cc1ccc(CC(=O)N(Cc2ccccc2)c2ccccn2)cc1	none
Cc1ccc(Nc2ccc(NCc3ccccc3)nn2)cc1C	LEDGF integ inh 46.9 | IN multimer act inactive | TR-FRET interf inactive | IN-LEDGF confirm inactive
Nc1cc(N)nc(SCc2ccccc2Cl)n1	none (no result: RBBP9 inh)
COc1c(NC=O)c2c(c([N+](=O)[O-])c1OC)C(=O)OC2	LEDGF integ inh 13.7 (no result: RBBP9 inh) | IN multimer act inactive | TR-FRET interf inactive | IN-LEDGF confirm inactive
COc1ccccc1Nc1nc(N)nc(CN2CCC(Cc3ccccc3)CC2)n1	LEDGF integ inh 15 | IN multimer act inactive | TR-FRET interf inactive | IN-LEDGF confirm inactive
CCOC(=O)C1(Cc2ccccc2)CCN(Cc2ccc(C(F)(F)F)cc2)CC1	none (no result: RBBP9 inh, ABHD5-PLIN5 inh)
CCOC(=O)c1[nH]c(=S)n(Cc2ccccc2)c1C(=O)OCC	none (no result: RBBP9 inh)
O=C(C(=O)N1CCC(CNC(=O)c2sc3ccccc3c2Cl)CC1)c1cccs1	none (no result: RBBP9 inh, ABHD5-PLIN5 inh)
COc1ccccc1CCNC(=O)c1cnn2c(C(F)F)cc(C)nc12	none
COc1ccc(C(=O)c2[nH]c(N)c(C(=O)c3c[nH]c4ccccc34)c2-c2ccc(OC)cc2)cc1	none (no result: RBBP9 inh, ABHD5-PLIN5 inh)
COC(=O)/C(C#N)=C/c1ccc(OC(=O)c2ccccn2)cc1	LEDGF integ inh 14 | IN multimer act inactive | TR-FRET interf inactive | IN-LEDGF confirm inactive
O=C(CCc1nc(-c2ccccc2F)no1)NCCc1ccc(F)cc1	none (no result: RBBP9 inh, ABHD5-PLIN5 inh)
COc1cc(N)c2ncccc2c1Br	LEDGF integ inh 29 (no result: RBBP9 inh) | IN multimer act inactive | TR-FRET interf inactive | IN-LEDGF confirm inactive
CC(=NNC1=NCCN1)c1cnn(C2=NCCN2)c1C	LEDGF integ inh 18 (no result: RBBP9 inh) | IN multimer act inactive | TR-FRET interf inactive | IN-LEDGF confirm inactive
CC(CNC(=O)[C@@H](Cc1ccccc1)NC(=O)[C@H]1O[C@@H](n2cnc3c(=O)[nH]c(N)nc32)[C@H](O)[C@@H]1O)c1ccccc1 (stereo partly drawn)	none (no result: RBBP9 inh, ABHD5-PLIN5 inh)
